Compounds with a hit are over-represented: about 3.5% of the library has one in this group of screens.
MrgX1 ag: agonists of human MrgX1 receptor, primary screen, HEK293 cells, Fluo-4 calcium flux | Fluo-4 calcium fluorescence, agonist mode; active compounds read high | B-score at 10 µM | actives 0.44% (n = 310,000);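 active means calcium response B-score plate-corrected fluorescence ratio at least 3 library SD, with starting fluorescence B-score inside 5 SD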
Target sequence (Q96LB2 whole entry, looked up): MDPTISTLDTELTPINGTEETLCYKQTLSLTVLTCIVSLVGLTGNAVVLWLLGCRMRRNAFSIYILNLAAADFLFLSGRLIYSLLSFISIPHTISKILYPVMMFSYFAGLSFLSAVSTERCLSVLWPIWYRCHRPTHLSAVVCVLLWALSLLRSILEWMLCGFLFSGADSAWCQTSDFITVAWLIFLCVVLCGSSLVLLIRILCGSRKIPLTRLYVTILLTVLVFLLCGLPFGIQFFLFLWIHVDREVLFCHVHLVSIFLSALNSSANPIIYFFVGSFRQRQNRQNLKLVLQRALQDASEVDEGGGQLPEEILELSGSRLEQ
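System – MrgX1-expressing HEK293 cells · Incubation – cells plated overnight, dye loaded 0.5 h 37 °C, 0.5 h room temperature · Technique – kinetic Fluo-4 NW fluorescence of intracellular calcium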
MrgX1 allo act: positive allosteric modulators of MrgX1, primary screen, HEK293 cells, Fluo-4 calcium flux; Mas-related G-protein coupled receptor member X1 (Homo sapiens), Q96LB2; FDSS; active compounds read high; B-score at 10 µM; actives 0.63% (n = 310,000); AID 588675, 2011;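 active means plate-corrected calcium response at least 3 library SD above typical, normal starting fluorescence, not activating the receptor alone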;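 further: compound read alongside a low EC10 to EC30 dose of BAM8-22 agonist; peak minus trough fluorescence over baseline measured at the second addition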
RGS4 act: RGS4 potentiators or activators, primary screen, cell-based, HEK293 M3R inducible RGS4, calcium flux. actives 0.92% (n = 310,000). carbachol calcium flux Fluo4; active compounds read low. AID 463111, 2010. B-score at 10 µM;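 active means B-score of the integrated calcium signal more than 4 SD below the library mean, with starting fluorescence not abnormally high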;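 further: negative B-score means reduced calcium response which marks RGS4 activation or potentiation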
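Detection: kinetic calcium fluorescence imaging with Fluo4-AM dye, 2 µM / Material: HEK293 cells with stable M3R and inducible RGS4 / Schedule: recording 10 s baseline at 1 Hz, 100 s post-agonist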
RGS4 block: RGS4 inhibitors, primary screen, cell-based, HEK293 M3R inducible RGS4, calcium flux; Regulator of G-protein signaling 4 (Homo sapiens), P49798; actives 0.45% (n = 310,000); B-score at 10 µM; Fluo-4 calcium flux; active compounds read high; triggered by carbachol at its EC20; AID 463165, 2010;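 active means B-score, a plate-corrected calcium signal, over three deviations above library mean, with baseline fluorescence within five deviations of library mean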;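 further: RGS4 expression induced by doxycycline in cells with stable M3 receptor; B-score is computed from the integrated fluorescence ratio over baseline after carbachol; higher B-score means a larger calcium signal and so more RGS4 inhibition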
Target sequence (P49798 whole entry, looked up): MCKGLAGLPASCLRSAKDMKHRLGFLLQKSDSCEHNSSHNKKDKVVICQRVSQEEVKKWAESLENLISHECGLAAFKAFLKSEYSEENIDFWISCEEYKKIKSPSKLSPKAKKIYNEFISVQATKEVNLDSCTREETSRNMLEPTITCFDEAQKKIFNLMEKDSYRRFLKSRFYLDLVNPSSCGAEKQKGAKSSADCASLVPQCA
MrgX1 antagonist: antagonists of human MrgX1 receptor, primary screen, HEK293 cells, Fluo-4 calcium flux. B-score at 10 µM. BAM8-22 antagonism; active compounds read low. Mas-related G-protein coupled receptor member X1 (Homo sapiens), Q96LB2. AID 588676, 2011. actives 1.3% (n = 310,000);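 active means calcium-response B-score plate-corrected more than 3 library SD below zero, starting fluorescence within 5 deviations, no agonist response on first addition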;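 further: peak minus trough fluorescence over baseline after final BAM8-22 challenge near maximal dose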
MrgX1 antag conf: MrgX1 receptor antagonists, duplicate retest, confirmation, HEK293 cells, Fluo-4 calcium flux | actives 19% (n = 2,300) | BAM8-22 calcium flux; active compounds read low | remaining BAM8-22 calcium response % of control (active compounds read low), % at 10 µM | shares compounds with MrgX1 antagonist;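 active means remaining agonist calcium response no higher than 100% minus 3 SD of agonist-only control wells, with starting fluorescence near control levels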;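 further: agonist BAM8-22 given at a near maximal EC90 to ECmax level; peak minus minimum fluorescence divided by baseline after agonist addition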
HEK293 Ca flux: nonspecific calcium signal in parental HEK293, confirmation, counter-screen for MrgX1 antagonist project, parental HEK293 cells, Fluo-4 calcium flux. shares compounds with MrgX1 antagonist. Fluo-4 calcium fluorescence, FDSS. fluorescence ratio F(max-min)/F0 at 10 µM. actives 2% (n = 4,000);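 active means duplicate-averaged calcium fluorescence ratio at least three times the standard deviation of buffer wells, a nonspecific response in parental cells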
HEK293 Ca counter: calcium response in parental HEK293 cells, primary screen, counter-screen for MrgX1 allosteric activator project, cell-based, Fluo-4 calcium flux, duplicate; actives 0.4% (n = 4,000); shares compounds with MrgX1 antagonist; AID 624114, 2012; Fluo-4 fluorescence ratio; active compounds read high; fluorescence ratio F(max-min)/F0 at 10 µM;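 active means calcium fluorescence ratio, averaged over duplicates, at least 3 SD of the buffer-well ratio, meaning a nonspecific response in receptor-free cells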;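 further: untransfected parental HEK293 lacking MrgX1 used as counterscreen for MrgX1 allosteric activators; fluorescence change taken during the second addition on a kinetic imager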
HEK293 Ca cntr2: calcium response in parental HEK293 cells, primary screen, counter-screen for MrgX1 agonist project, cell-based, Fluo-4 calcium flux, duplicate, agonist mode | Fluo-4 calcium fluorescence (FDSS); active compounds read high | actives 8.7% (n = 4,000) | fluorescence ratio F(max-min)/F0 at 10 µM | shares compounds with MrgX1 antagonist;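 active means calcium fluorescence ratio at least three times the spread of buffer wells, meaning a non-specific response in parental cells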
Numbers without * were called inactive; i = inactive; · = not tested or not shown.

SMILES	MrgX1 ag	MrgX1 allo act	RGS4 act	RGS4 block	MrgX1 antagonist	MrgX1 antag conf	HEK293 Ca flux	HEK293 Ca counter	HEK293 Ca cntr2
Cc1ccc(C(O)(c2ccc(C)c(C)c2)C2CN3CCC2CC3)cc1C (stereo not drawn)	i	i	i	i	i	·	·	·	·
CC(=O)c1ccccc1NC(=O)C1C2CCC(O2)C1C(=O)O (stereo not drawn)	i	i	i	i	i	·	·	·	·
O=C(COc1ccc(Cl)cc1)N(c1ccccc1Cl)C1CN2CCC1CC2 (stereo not drawn)	i	i	i	i	i	·	·	·	·
ClCCN1CCN(c2ccnc3cc(Cl)ccc23)CC1	i	i	i	i	-16.7*	12.2%*	i	i	i
COC(=O)C(O)(c1ccc(NC(=O)c2cccs2)cc1)C(F)(F)F (stereo not drawn)	i	i	i	i	i	·	·	·	·
CN(CCc1nnc(N)s1)[N+](=O)[O-]	i	i	i	i	i	·	·	·	·
CCc1c(C(=O)NN2C(=O)C3C4CCC(O4)C3C2=O)csc1C (stereo not drawn)	i	i	i	i	i	·	·	·	·
CC1CCN(C(=O)C(C)Cl)CC1 (stereo not drawn)	i	i	i	i	i	·	·	·	·
CN1CCc2nc3sc(C(=O)NC4CC4)c(N)c3cc2C1	i	i	i	i	-6.61*	i	i	i	i
C=CCn1c(O)c(C(C)=NCc2ccc3c(c2)OCO3)c(=O)[nH]c1=O	i	i	i	i	-4.69*	i	i	i	i
CC(=O)N1N=C2C3CCN(CC3)C2C1c1ccccc1 (stereo not drawn)	i	i	i	i	i	·	·	·	·
Cc1cc(N2C(=O)CC(N3CCC(n4c(=O)[nH]c5ccccc54)CC3)C2=O)no1 (stereo not drawn)	i	i	i	i	-5.42*	i	i	i	i
CN1C[C@@H]2C[C@@H](c3cccn3-c3ccccn3)N3CCC[C@@]23C1=O	i	i	i	i	i	·	·	·	·
CCOC(=O)c1c(/N=C/C2C(=O)NC(=S)NC2=O)sc2c1CCC2	i	i	i	i	-7.46*	i	i	i	i
CCCN1CCC[C@@H](c2cccc(O)c2)C1	i	i	·	·	-5.62*	80.0%*	i	i	i
COc1cc(OC)cc(-n2nc(C(=O)N3CCC4(CC3)OCCO4)c3ccccc3c2=O)c1	i	i	·	·	i	·	·	·	·
CCCCn1c(O)c(C(C)=NCc2cc(OC)cc(OC)c2)c(=O)[nH]c1=O	i	i	i	i	-6.75*	i	i	i	i
Cc1ccc(-c2nc3ccccc3c(=O)n2-c2ncccc2C)cc1	i	i	i	i	i	·	·	·	·
C/C(=N\N1CCCCCC1)c1c(O)n(-c2ccc(C)cc2)c(=O)[nH]c1=O	i	i	i	i	i	·	·	·	·
COc1cc(/C=C/c2nc3ccccc3c(=O)n2-c2ccccc2O)ccc1O	i	i	i	i	-9.32*	i	i	i	47.5*
CCOC(=O)C1SC2(C(F)(F)F)CC1(O)c1c(C)cc(C)nc1O2 (stereo not drawn)	i	i	i	i	-7.82*	i	i	i	i
O=C1CN=C(c2ccccc2)c2ccccc2N1	i	i	i	i	-7.33*	i	i	i	i
CCCCCn1c(=O)c(C(=O)Nc2cccc(C)c2)c(O)c2ccccc21	i	i	i	i	-5.21*	i	0.792*	i	i
